From publication PMC7881813 (The Indian Journal of Medical Research, 2020)

Columns and labels:
MCF-7 cells [1] = test: MTT assay for IC50 determination, MCF-7; format: cell-based; conditions: Homo sapiens, MCF7, read-out: IC50 for MCF-7
EAC-bearing mice [2] = test: Survivability study; format: in vivo, mouse; conditions: respective IC50 dosages, n=10
How it was run: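 EAC-bearing mice (1×10⁶ cells intraperitoneally), ten per group, treated beginning 24 h after inoculation. Survival days recorded. ILS% = (T−C)/C×100, with T the survival days of treated mice and C those of untreated mice. Kaplan–Meier survival analysis.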

EAC-bearing mice [3] = test: Hepatotoxicity and kidney toxicity parameters of EAC-bearing mice; format: in vivo, mouse; conditions: treatment at IC50 dosage; for ALP / ALT / AST / Creatinine / Urea: EAC-bearing mice, mean±SD n=6
MDA-MB-231 cells [4] = test: MTT assay for IC50 determination, MDA-MB-231; format: cell-based; conditions: Homo sapiens, MDA-MB-231, read-out: IC50 for MDA-MB-231
EAC-bearing mice [5] = test: Haematological parameters of EAC-bearing mice; format: in vivo, mouse; conditions: for Hb / Platelets / RBC / WBC: treatment at IC50 dose, mean±SD n=6; for Effect on haematological counts (in words): respective IC50 dosage
How it was run: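 Female Swiss albino mice (7–8 wk) inoculated intraperitoneally with 1×10⁶ EAC cells on day 0, then treated on days 1–10. After 4 h fasting, heparinised cardiac blood collected. Haemoglobin by Sahli's method; RBC, WBC and platelets on an automated haematology analyser. Mean±SD, six mice per group.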

EAC cells = test: In vivo IC50 determination in EAC cells by trypan blue dye exclusion; conditions: Mus musculus, 24 h, read-out: IC50 (50 per cent lethality of EAC cells) in vivo
MDA-MB-231 cells [6] = test: Comet assay, MDA-MB-231 cells; format: cell-based, human; conditions: MDA-MB-231, XD 5 μM
How it was run: (§1)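 Alkaline comet assay, about 10⁴ cells/slide in 1% low-melt agarose over normal agarose, capped with 0.5% low-melt agarose. Lysis overnight at 4°C (2.5 M NaCl, 100 mM Na₂-EDTA, 10 mM Tris, 1% Triton X-100, 10% DMSO, pH 10.0). Electrophoresis at pH 13.1, 30 min, 300 mA, 20 V. Tris neutralisation, ethidium bromide staining. Per cent damaged cells among 150–200 scored per slide.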

normal murine fibroblast = test: MTT cytotoxicity on normal mouse fibroblast; format: cell-based; conditions: xanthones up to highest concentration, cisplatin at 20 μM, XD at 1 and 5 μM
[7] = test system: EAC, MCF-7 and MDA-MB-231 cells; test: Intracellular ROS generation; format: cell-based; conditions: XD at respective IC50 (8.1, 1 and 5 μM), in vivo and in vitro, vs untreated
Bax:Bcl-2 = test: Western blot Bax:Bcl-2 ratio; format: cell-based; conditions: EAC, MCF-7 and MDA-MB-231 cells, XD-treated vs control
How it was run: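 Whole-cell extracts prepared from control and XD-treated EAC, MCF-7 and MDA-MB-231 cells. Bax and Bcl-2 immunoblotted and the Bax:Bcl-2 ratio calculated. EAC cells came from mice dosed on days 1–10 after intraperitoneal tumour inoculation. Repeated at least three times, mean±SD.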

[8] = test system: EAC, MCF-7 and MDA-MB-231 cells; test: DNA fragmentation assay; format: cell-based; conditions: XD at respective IC50 dosage (8.1, 1 and 5 μM)
[9] = test system: EAC, MCF-7 and MDA-MB-231 cells; test: Cell cycle phase distribution by flow cytometry; format: cell-based; conditions: 10 days of treatment in vivo and 48 h in vitro, vs control
How it was run: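 EAC cells taken from mice 10 days after daily XD dosing (days 1–10 after intraperitoneal inoculation with 1×10⁶ cells), PBS-washed and haemocytometer-counted. […] Cell-cycle distribution, including SubG0, by flow cytometry. Repeated at least three times.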

MCF-7 cells [10] = test: Comet assay, MCF-7 cells; format: cell-based, human; conditions: MCF-7, XD 1 μM
How it was run: as §1

normal fibroblast = test: Intracellular ROS generation; format: cell-based, mouse; conditions: treatment with 50 μM
[11] = test system: EAC, MCF-7 and MDA-MB-231 cells; test: TUNEL assay; format: cell-based; conditions: in vivo and in vitro models, vs control
How it was run: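 EAC cells recovered from the peritoneum of mice after 10 days of XD dosing, PBS-washed, smeared and fixed in 4% paraformaldehyde. MCF-7 and MDA-MB-231 cells grown on coverslips and fixed in paraformaldehyde. Fluorescein in situ cell-death (TUNEL) kit used per manufacturer; positive cells imaged by fluorescence microscopy at ×20.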

normal mice = test: Chronic toxicity study with therapeutic dosage of XD; format: in vivo, mouse; conditions: 8 μM, oral, 40 days, data not shown
How it was run: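 Normal mice dosed orally with XD for 40 days; controls got 0.9% saline. After 4 h fasting, blood drawn by cardiac puncture, clotted, spun at 2000×g for 15 min, serum held at −20°C. ALT, ALP, urea and creatinine measured on an automated clinical chemistry analyser.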

[12] = test system: normal cells (fibroblast); test: Comet assay, normal fibroblast; format: cell-based, mouse; conditions: highest dose of 40 μM
How it was run: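 Mouse fibroblasts treated with XD 24 h after seeding and harvested 48 h later. Alkaline comet assay: cells in low-melt agarose layers, overnight lysis at 4°C at pH 10.0, electrophoresis at pH 13.1 for 30 min (300 mA, 20 V), neutralisation, ethidium bromide stain. Fluorescence microscopy; damaged-cell per cent and tail length from 150–200 cells per slide.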

[13] = test system: liver cytosol of EAC-bearing mice; test: Antioxidative enzymes and LPO in liver cytosol of EAC-bearing mice; format: in vivo, mouse
How it was run: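 Liver from female Swiss albino mice bearing intraperitoneal EAC. After 15 days of treatment: GST in liver cytosol, rise in A340 with CDNB substrate, as CDNB-GSH conjugate formed per min per mg protein. GPx in post-mitochondrial fraction, fall in A340 after H₂O₂ addition, as nmol NADPH used per min per mg protein. Mean±SD, six per group.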

[14] = EAC-bearing mice, XD-treated 8.1 µM

Which results are given for `COc1cc(O)c2c(=O)c3c(O)ccc(OC)c3oc2c1` [XB, 1,8-dihydroxy-3,5-dimethoxyxanthone]?
IC50 (MCF-7 cells [1]): 25 µM; Increase in life span of tumour-bearing mice (ILS%) (EAC-bearing mice [2]): 63%; ALP (EAC-bearing mice [3]): 160±5 IU/l; ALT (EAC-bearing mice [3]): 93±4 IU/l; AST (EAC-bearing mice [3]): 335±8 IU/l; Creatinine (EAC-bearing mice [3]): 1.1 ± 0.09 mg/dL; Urea (EAC-bearing mice [3]): 67 ± 8 mg/dL; IC50 (MDA-MB-231 cells [4]): 30 µM; Hb (EAC-bearing mice [5]): 7.4 ± 0.5 g/dL; Platelets (EAC-bearing mice [5]): 596±4 10^3/µl; RBC (EAC-bearing mice [5]): 4.75±0.3 10^6/µl; WBC (EAC-bearing mice [5]): 24.6±0.6 10^3/µl; IC50 (EAC cells): 48.5 µM

For `COc1cc(O)c2c(=O)c3c(OC)c(OC)ccc3oc2c1` [XA, 1-hydroxy-3,7,8-trimethoxyxanthone], which IC50 (MCF-7 cells [1]) is on record?
Its IC50 is 30 µM.

What about the “Increase in life span of tumour-bearing mice (ILS%)” value (EAC-bearing mice [2]) of the same compound?
The value was 45%.

What about the ALP (EAC-bearing mice [3]) of the same compound?
The ALP was 103±3 IU/l.

What about the ALT (EAC-bearing mice [3]) of the same compound?
The ALT was 91±3 IU/l.

And the AST (EAC-bearing mice [3])?
The AST was 350±1 IU/l.

What about the Creatinine (EAC-bearing mice [3]) of the same compound?
Its Creatinine is 1.7 ± 0.09 mg/dL.

And the Urea (EAC-bearing mice [3])?
Its Urea is 71 ± 8 mg/dL.

And the IC50 (MDA-MB-231 cells [4])?
Its IC50 is 50 µM.

What about the Hb (EAC-bearing mice [5]) of the same compound?
Its Hb is 7.5 ± 0.8 g/dL.

And the Platelets (EAC-bearing mice [5])?
Its Platelets is 456±3 10^3/µl.

And the RBC (EAC-bearing mice [5])?
Its RBC is 4.15±0.4 10^6/µl.

What about the WBC (EAC-bearing mice [5]) of the same compound?
The WBC was 30.8±0.6 10^3/µl.

And the IC50 (EAC cells)?
Its IC50 is 48.5 µM.

Which results are given for `COc1cc(O)c2c(=O)c3c(OC)ccc(OC)c3oc2c1` [XC, 1-hydroxy-3,5,8-trimethoxyxanthone]?
IC50 (MCF-7 cells [1]): 8 µM; Increase in life span of tumour-bearing mice (ILS%) (EAC-bearing mice [2]): 81%; ALP (EAC-bearing mice [3]): 106±2 IU/l; ALT (EAC-bearing mice [3]): 85±5 IU/l; AST (EAC-bearing mice [3]): 355±9 IU/l; Creatinine (EAC-bearing mice [3]): 1.2 ± 0.09 mg/dL; Urea (EAC-bearing mice [3]): 79 ± 8 mg/dL; IC50 (MDA-MB-231 cells [4]): 25 µM; Hb (EAC-bearing mice [5]): 7.9 ± 0.9 g/dL; Platelets (EAC-bearing mice [5]): 441±2 10^3/µl; RBC (EAC-bearing mice [5]): 5.75±0.2 10^6/µl; WBC (EAC-bearing mice [5]): 27.2±0.8 10^3/µl; IC50 (EAC cells): 32.4 µM

What does the source list for `N.N.[Cl][Pt][Cl]` [Cisplatin, reference compound]?
Increase in life span of tumour-bearing mice (ILS%) (EAC-bearing mice [2]): 36.36%; Effect on haematological counts (in words) (EAC-bearing mice [5]): lowering of RBC, Hb and platelets; Hb (EAC-bearing mice [5]): 2.1 ± 0.4 g/dL; Platelets (EAC-bearing mice [5]): 200±2 10^3/µl; RBC (EAC-bearing mice [5]): 2.7±0.6 10^6/µl; WBC (EAC-bearing mice [5]): 35.8±0.8 10^3/µl

Which results are given for `COc1cc(O)c2c(=O)c3c(O)ccc(O)c3oc2c1` [XD, 1,5,8-trihydroxy-3-methoxyxanthone]?
per cent of damaged cells (comet assay) (MDA-MB-231 cells [6]): 67 per cent; Effect on normal murine fibroblast (normal murine fibroblast): without affecting the normal cells; ROS level [7]: significantly (P<0.001) increased; intracellular Bax:Bcl-2 ratio (Bax:Bcl-2): significant (P<0.001) augmentation; IC50 (MCF-7 cells [1]): 1 µM; DNA fragmentation [8]: smearing pattern; SubG0 population [9]: significantly (P<0.001) increase; per cent of damaged cells (comet assay) (MCF-7 cells [10]): 65 per cent; ROS generation in normal fibroblast (normal fibroblast): augmentation of ROS generation was not seen; Increase in life span of tumour-bearing mice (ILS%) (EAC-bearing mice [2]): 140%; ALP (EAC-bearing mice [3]): 57.2±2 IU/l; ALT (EAC-bearing mice [3]): 79±2 IU/l; AST (EAC-bearing mice [3]): 205±5 IU/l; Creatinine (EAC-bearing mice [3]): 0.7 ± 0.09 mg/dL; Urea (EAC-bearing mice [3]): 41 ± 8 mg/dL; Liver and kidney toxicity parameters in tumour-bearing mice (EAC-bearing mice [3]; compared to normal mice): almost back to normal; IC50 (MDA-MB-231 cells [4]): 5 µM; Effect on haematological counts (in words) (EAC-bearing mice [5]): lower WBC and platelet counts back to normal level; Hb (EAC-bearing mice [5]): 10 ± 2 g/dL; Platelets (EAC-bearing mice [5]): 341±8 10^3/µl; RBC (EAC-bearing mice [5]): 5.05±0.5 10^6/µl; WBC (EAC-bearing mice [5]): 17.2±0.2 10^3/µl; Apoptosis by TUNEL assay [11]: significant apoptosis; Chronic toxicity (liver and kidney toxicity parameters) (normal mice): did not show any toxicity; DNA damage in normal cells (comet assay) [12]: no DNA damage was seen in normal cells; IC50 (EAC cells): 8.1 µM; CAT ([13]; Drug control group): 0.4±0.06 units/mg; GPx ([13]; Drug control group): 8.28 ± 0.6 nmol/mg; GSH ([13]; Drug control group): 2.6 ± 0.3 nmol/mg; GST ([13]; Drug control group): 8 ± 0.6 nmol/mg; LPO ([13]; Drug control group): 1.6 ± 0.09 mol/mg; SOD ([13]; Drug control group): 17±6 units/mg; GPx [13, 14]: 9.9 ± 2 nmol/mg; GSH [13, 14]: 5.72 ± 1 nmol/mg; GST [13, 14]: 15 ± 5 nmol/mg; LPO [13, 14]: 1.8 ± 0.09 mol/mg; SOD [13, 14]: 35±0.8 units/mg
